Consider 13 compounds from PubChem BioAssay.

What is called inhibition is the relative decrease from the control value, in per cent.

Experiment [1] in a line: inhibitors of TNFa-induced NFkB p65 translocation, primary screen, imaging, HUVEC, MLSMR starter and 10KST1 sets (AID 438;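 active means inhibition above 20% together with a positive visual image hit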;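 further: compound added about 3h40 before a 20 min TNFalpha stimulation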;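 on inhibition: signal is the nuclear over cytoplasmic p65 intensity ratio per well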). The note with it: HUVEC TNFa-induced p65 nuclear translocation; cell count: measured here: nuclei count (cytotoxicity indicator), at 2.08 µM; inhibition: at 2 µM, stronger effect = higher value, 0% TNFa-plus-vehicle, 100% no-TNFa wells.
Experiment [2] is described as follows: inhibitors of E-selectin induction by TNFa, primary screen, imaging, HUVEC, immunofluorescence, MLSMR starter and 10KST1 sets (AID 487;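 active means visually confirmed hit in the image check and inhibition above 20%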;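 on inhibition: signal is fraction of cell area covered by stained E-selectin grains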;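 on nuclei count: 100% = median nuclei count of all wells on the same plate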). The conditions noted are these: HUVEC TNFalpha-induced E-selectin immunofluorescence imaging, at 2 µM; inhibition: stronger effect = higher value; nuclei count: measured here: cell number, toxicity.
Experiment [3] in a line: DUSP6 inhibitors restoring Erk phosphorylation by chemical complementation, primary imaging in DUSP6-transfected HeLa (AID 609;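 active means compounds giving at least 50% inhibition in the cell-based MKP-3 phosphatase rescue imaging test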;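 on inhibition: phospho-Erk level distribution per well compared with pooled transfected vehicle control wells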). The note with it: HeLa MKP-3 transfected, phospho-Erk imaging KS statistic, at 10 µM, cells stimulated with TPA for 15 min.
In experiment [4] the target is Dual specificity protein phosphatase 6 (Homo sapiens) (UniProt Q16828). The description is as above. The note with it: HeLa MKP-3 transfected, phospho-Erk imaging KS statistic; at 10 µM; stronger effect = higher value; cells stimulated with TPA for 15 min.
Chain of Dual specificity protein phosphatase 6 (Homo sapiens) (Q16828 whole entry, looked up): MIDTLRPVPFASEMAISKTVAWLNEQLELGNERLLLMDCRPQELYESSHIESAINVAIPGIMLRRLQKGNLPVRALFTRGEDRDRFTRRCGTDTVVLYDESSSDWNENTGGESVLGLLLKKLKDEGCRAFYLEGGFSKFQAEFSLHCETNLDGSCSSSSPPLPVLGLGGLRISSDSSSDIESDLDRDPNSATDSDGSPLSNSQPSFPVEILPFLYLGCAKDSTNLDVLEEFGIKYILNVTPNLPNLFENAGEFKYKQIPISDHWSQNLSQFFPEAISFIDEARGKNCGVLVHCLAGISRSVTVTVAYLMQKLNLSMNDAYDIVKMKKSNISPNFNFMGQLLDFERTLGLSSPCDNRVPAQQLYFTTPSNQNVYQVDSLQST
Experiment [5] concerns the target Voltage-gated potassium channel subunit beta-2 (Rattus norvegicus) (UniProt P62483). Description: KvBeta enzyme negative modulators, primary screen, biochemical, NADPH fluorescence (AID 622;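 active means fluorescence slope higher than the sample average by over 3 SD, cut at about -0.22 in these data, passing the limit was not always enough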;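 further: slope of raw intensity against log time taken from 70 to 1610 s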). The conditions noted are these: recombinant KvBeta, 4-cyanobenzaldehyde reduction, at 10 µM, stronger effect = higher value.
For experiment [6] the target is unchanged. Description: KvBeta positive modulators, primary screen, biochemical, NADPH fluorescence (AID 623).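 Further: fluorescence intensity change per second fitted from 20 to 320 s.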 The note with it: Recombinant KvBeta, NADPH fluorescence decrease slope, 10 min; at 10 µM; stronger effect = lower value.
For experiment [7], the target named is Muscarinic acetylcholine receptor M4 (Homo sapiens) (UniProt P08173). Description: compounds altering M4/GIRK thallium flux, either direction, primary screen, M4 allosteric agonist project, cell-based, HEK293 M4/GIRK, BTC-AM (AID 625;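 active means fluorescence slope after compound addition differing from the mean of all tested samples at 99.7% confidence, mostly higher but some lower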;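 further: thallium influx through GIRK channels coupled to M4 in HEK293 cells with BTC-AM dye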). The note with it: at 10 µM, actives lie on both sides. In a few lines:
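Material: HEK293 cells with M4 receptor and GIRK channels; Times: cells overnight at 37 °C, BTC-AM loading 1 h, reads 2 min total; Technique: kinetic BTC-AM fluorescence sampled at 1 Hz, 10 s pre-addition baseline; Read-out basis: slope over 15–24 s of trace normalized to starting intensity; Controls: carbachol positive, DMSO negative.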

Experiment [8] in a line: inhibitors of larval lipid processing in zebrafish, primary screen, whole organism, PED6 fluorescence, gall bladder and intestine (AID 686;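 active means a full or partial loss of lipid-probe fluorescence in the fish gall bladder, intestine or both, judged by eye; inactive means no fluorescence loss, or compound toxic to the fish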;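 further: larvae 5 to 7 days old with five fish per well; signal comes from phospholipase A2 cleavage of quenched PED6 carried via bile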). The conditions noted are these: Zebrafish larvae PED6 lipid processing, fluorescence scoring; screened at 20 µM (by protocol). In outline: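 Incubation: overnight exposure of larvae to compound plus PED6 / Test system: live zebrafish larvae aged 5-7 days, whole organism / Amount: 5 larvae per well / Read-out basis: visual per-well fluorescence inhibition score / Signal: visual fluorescence microscopy scoring of gall bladder, gut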

Experiment [9] in a line: inhibitors of Chlamydomonas gravitaxis, primary screen, whole organism, Chlamydomonas reinhardtii, WT vs cilia-less mutant, absorbance, 96-well (AID 463189;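 active means inhibition at or above 50% relative to wild type and mutant plate controls; inactive means inhibition below 50%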;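 further: 0% = wild type cc124 cells in DMSO and 100% = ciliumless bld1 mutant cells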). The conditions noted are these: OD600 absorbance, 2 days, at 10 µM, stronger effect = higher value.
The mark [10] stands for this setting: measured here: cell density z-score.
The mark [11] stands for this setting: measured here: nuclear c-Myc green intensity z-score.
Where [12] appears, read: measured here: nuclear pErk red intensity z-score, stronger effect = higher value.

Each structure is given as a SMILES string. The source made the active and inactive calls.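 How the source made its calls, unless noted: active means NADPH fluorescence slope more negative than the mean of all samples by about 3 SD, 99.7% confidence; inactive means the rest.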

Chain of Muscarinic acetylcholine receptor M4 (Homo sapiens) (P08173 whole entry, looked up): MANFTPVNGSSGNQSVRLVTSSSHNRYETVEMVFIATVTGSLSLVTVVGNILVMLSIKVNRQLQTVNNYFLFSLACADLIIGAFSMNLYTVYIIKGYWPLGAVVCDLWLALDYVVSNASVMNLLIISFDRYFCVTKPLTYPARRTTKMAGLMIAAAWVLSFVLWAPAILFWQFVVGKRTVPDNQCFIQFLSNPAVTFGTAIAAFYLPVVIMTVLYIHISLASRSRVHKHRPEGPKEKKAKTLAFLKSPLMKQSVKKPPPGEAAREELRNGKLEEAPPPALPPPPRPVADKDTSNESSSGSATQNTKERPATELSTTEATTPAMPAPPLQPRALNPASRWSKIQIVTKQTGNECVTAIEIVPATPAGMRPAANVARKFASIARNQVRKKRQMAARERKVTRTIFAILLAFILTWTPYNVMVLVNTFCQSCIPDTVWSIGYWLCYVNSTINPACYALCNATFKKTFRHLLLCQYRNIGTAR
Chain of Voltage-gated potassium channel subunit beta-2 (Rattus norvegicus) (P62483 whole entry, looked up): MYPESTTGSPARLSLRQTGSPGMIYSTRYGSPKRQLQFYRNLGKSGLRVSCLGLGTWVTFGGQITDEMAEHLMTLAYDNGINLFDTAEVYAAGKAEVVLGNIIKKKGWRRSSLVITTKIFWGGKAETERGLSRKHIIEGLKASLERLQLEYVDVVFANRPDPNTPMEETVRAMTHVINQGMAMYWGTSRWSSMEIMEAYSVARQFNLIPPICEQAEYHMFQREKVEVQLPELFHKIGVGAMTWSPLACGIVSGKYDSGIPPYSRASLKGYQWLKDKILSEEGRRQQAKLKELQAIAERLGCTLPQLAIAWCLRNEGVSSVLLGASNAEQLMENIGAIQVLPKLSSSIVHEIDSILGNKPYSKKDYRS

Take `Cc1ccc2cc(CNC(C)(C)C)c(=O)[nH]c2c1`: the cell count in experiment [1] came to 632. For the same compound, the inhibition is -4.2% (inactive) in experiment [1], -5% (inactive) in experiment [2], 7.7% (inactive) in [4] and 2.56% (inactive) in experiment [9]. Moreover, in [2], the nuclei count is 141%. The z-score in experiment [3] (setting [10]) is -0.205; in experiment [3] (setting [11]), -0.75; in experiment [3] (setting [12]), -0.413. Moreover, the results for the fluorescence slope in experiment [5] and in experiment [7] were -0.493 (inactive) and 0.00705 (inactive), respectively. In addition, the NADPH fluorescence slope in experiment [6] is -3.2e-05 (inactive). In experiment [8], the compound was classed as inactive.

Regarding `Cc1cc(=O)n(CCC(=O)O)c2ccccc12`, the cell count in [1] came out at 722. The inhibition in [1] is -2.6% (inactive); in [2] it was -33.8% (inactive); in [4] it was 5.95% (inactive); in [9], -13% (inactive). In [2], this compound registered a nuclei count of 175%. The z-score is 1.44 in experiment [3] (setting [10]), -0.504 in experiment [3] (setting [11]) and -1.75 in experiment [3] (setting [12]). Also, the fluorescence slope in experiment [5] is -0.48 (inactive); in experiment [7], 0.0062 (inactive). Besides, the NADPH fluorescence slope in experiment [6] was -8.8e-05 (inactive). Moreover, the call in [8] was inactive.

Consider `CC(C)COc1ccc(C(=O)NC(CC(C)C)C(=O)O)cc1` (centres undefined), for which the cell count in experiment [1] came to 649. In addition, the inhibition in experiment [1] was 9.2% (inactive); in experiment [2] it was -19.5% (inactive); in [4], -13.3% (inactive); in [9], 25.1% (inactive). Moreover, in experiment [2], the nuclei count came out at 84.1%. Besides, the z-score in experiment [3] (setting [10]) was -0.492; in [3] (setting [11]), 0.0237; in experiment [3] (setting [12]), 0.136. Further, the fluorescence slope was -0.484 (inactive) in [5] and 0.00574 (inactive) in [7]. The NADPH fluorescence slope in experiment [6] is -4.8e-05 (inactive). For the same compound, the outcome in [8] was inactive.

Turning to `Cn1cc(Cl)nc1C(O)c1ccccc1` (centres undefined), the cell count in experiment [1] stood at 629. Moreover, the inhibition in experiment [1] was -11% (inactive); in [2], -61.5% (inactive); in experiment [4], -0.233% (inactive); in [9], 20.3% (inactive). The compound also registered a nuclei count in experiment [2] of 174%. In addition, the z-score in experiment [3] (setting [10]) was 0.432; in experiment [3] (setting [11]), -0.744; in [3] (setting [12]) it was -0.497. The fluorescence slope was -0.481 (inactive) in [5] and 0.00721 (inactive) in experiment [7]. Moreover, the NADPH fluorescence slope in [6] was -2.6e-05 (inactive). Further, the compound was classed as inactive in experiment [8].

Regarding `O=C(Cc1ccccc1)Nc1cccc(-c2nnc(-c3ccco3)o2)c1`, in experiment [1], the cell count came to 665. The inhibition in experiment [1] was -8.6% (inactive); in experiment [2] it was 46.6% (inactive); in [4], -9.53% (inactive); in experiment [9] it was -2.78% (inactive). Besides, the nuclei count in [2] was 188%. The z-score in experiment [3] (setting [10]) stood at 0.0893; in experiment [3] (setting [11]), 1.04; in experiment [3] (setting [12]), 1.35. Further, the fluorescence slope was -0.485 (inactive) in experiment [5] and 0.00851 (inactive) in experiment [7]. In addition, the NADPH fluorescence slope in experiment [6] is -5.1e-05 (inactive). The compound was classed as inactive in [8].

As to `Cn1c(CSc2ncn[nH]2)nc2ccccc21`, the cell count in experiment [1] stood at 537. The inhibition in experiment [1] is -6.4% (inactive); in experiment [2] it was -75.5% (inactive); in experiment [4], 20.2% (inactive); in experiment [9], -14.5% (inactive). For the same compound, the nuclei count in experiment [2] was determined as 122%. Further, the figures for the z-score in experiment [3] (setting [10]), in [3] (setting [11]) and in [3] (setting [12]) were -3.21, 1.73 and 1.28, respectively. Besides, the figures for the fluorescence slope in experiment [5] and in [7] were -0.49 (inactive) and 0.00416 (inactive), respectively. The NADPH fluorescence slope in experiment [6] is -0.000116 (inactive). For the same compound, in experiment [8], the call was inactive.

For `Nc1ccc2oc(-c3cc(Br)ccc3Cl)nc2c1`, the cell count in [1] turned out to be 569. In addition, the inhibition is 3.7% (inactive) in [1], -26.9% (inactive) in experiment [2], 9.91% (inactive) in experiment [4] and 15.1% (inactive) in experiment [9]. In addition, the nuclei count in experiment [2] is 171%. Further, the z-score in experiment [3] (setting [10]) is 0.555; in experiment [3] (setting [11]), -1.29; in experiment [3] (setting [12]), 0.312. In addition, the fluorescence slope in experiment [5] was -0.00932 (inactive); in [7] it was 0.00586 (inactive). The NADPH fluorescence slope in [6] is 8.2e-06 (inactive). In addition, the compound was called inactive in experiment [8].

On to `O=C(CN1C2=NCCN2c2ccccc21)N1CCOCC1`, for which the cell count in experiment [1] worked out at 629. In addition, the inhibition in [1] is 11% (inactive); in [2], -7.9% (inactive); in experiment [4], -7.67% (inactive); in experiment [9], -8.14% (inactive). In experiment [2], this compound displayed a nuclei count of 115%. The figures for the z-score in experiment [3] (setting [10]), in experiment [3] (setting [11]) and in experiment [3] (setting [12]) were 0.036, -0.429 and -0.703, respectively. In addition, the fluorescence slope was -0.447 (inactive) in experiment [5] and 0.00508 (inactive) in [7]. For the same compound, the NADPH fluorescence slope in [6] was -4.9e-05 (inactive). In experiment [8], the call was inactive.

Take `CC(C)OCCCNc1ncnc2c1cnn2-c1ccccc1`: in [1], the cell count is 571. Moreover, the inhibition is -10.1% (inactive) in experiment [1], 45.3% (inactive) in experiment [2], 15.4% (inactive) in experiment [4] and 18.2% (inactive) in experiment [9]. The compound further had a nuclei count in [2] of 117%. For the same compound, the z-score was 0.477 in [3] (setting [10]), 1.09 in experiment [3] (setting [11]) and -0.0471 in [3] (setting [12]). Besides, the fluorescence slope is -0.377 (inactive) in experiment [5] and 0.00537 (inactive) in [7]. In addition, the NADPH fluorescence slope in experiment [6] is -5.1e-05 (inactive). The compound was called inactive in [8].

In the case of `COc1cc(C2Nc3cccc4cccc(c34)N2)cc(OC)c1OC(C)=O`, in [1], the cell count is 498. Moreover, the inhibition was -3.5% (inactive) in experiment [1], -2.1% (inactive) in [2], -2.59% (inactive) in experiment [4] and 17.1% (inactive) in experiment [9]. For the same compound, in experiment [2], the nuclei count came to 85.3%. Further, the values for the z-score in experiment [3] (setting [10]), in experiment [3] (setting [11]) and in experiment [3] (setting [12]) were 0.65, -1.19 and 0.407, respectively. Moreover, the fluorescence slope in experiment [5] was -0.474 (inactive); in [7] it was 0.00327 (inactive). In experiment [6], the NADPH fluorescence slope is 7.8e-06 (inactive). For the same compound, in experiment [8], the compound was classed as inactive.

With `CCSc1nc2sc3c(c2c2nnc(SCC(=O)NCc4ccco4)n12)CCCC3`, the cell count in [1] came out at 550. The inhibition in [1] is -5.1% (inactive); in experiment [2], -12.4% (inactive); in experiment [4] it was 1.9e-07% (inactive); in experiment [9] it was 9.13% (inactive). This compound had a nuclei count in [2] of 178%. Besides, the z-score in [3] (setting [10]) is -0.011; in experiment [3] (setting [11]), -1.17; in [3] (setting [12]), -1.17. The fluorescence slope was -0.399 (inactive) in experiment [5] and 0.00576 (inactive) in experiment [7]. Also, the NADPH fluorescence slope in experiment [6] was -1.1e-05 (inactive). For the same compound, the result in experiment [8] was inactive.

In the case of `Cc1ccccc1N1C(=O)CC(Sc2nnc(-c3ccccc3)o2)C1=O` (centres undefined), the cell count in experiment [1] is 482. Besides, the inhibition in experiment [1] was -2.4% (inactive); in experiment [2], -29.2% (inactive); in [4], 5.95% (inactive); in experiment [9], 57.7% (active). In addition, the nuclei count in experiment [2] was 177%. Moreover, the results for the z-score in [3] (setting [10]), in experiment [3] (setting [11]) and in [3] (setting [12]) were -0.982, -1.28 and 2.47, respectively. Further, the fluorescence slope was -0.383 (inactive) in experiment [5] and 0.00539 (inactive) in experiment [7]. In [6], the NADPH fluorescence slope was -3.3e-05 (inactive). In experiment [8], the compound was called inactive.

In the case of `COC(=O)c1ccc(CSc2nc(N3CCOCC3)c3c(c2C#N)CC(C)(C)OC3)o1`, the cell count in experiment [1] was 563. In addition, the inhibition was -4.2% (inactive) in [1], -97.4% (inactive) in experiment [2], 1.63% (inactive) in [4] and 6.95% (inactive) in experiment [9]. Also, in experiment [2], the nuclei count stood at 151%. The z-score in experiment [3] (setting [10]) was 0.813; in experiment [3] (setting [11]), -0.6; in [3] (setting [12]), 1.8. Further, the fluorescence slope is -0.461 (inactive) in [5] and 0.00467 (inactive) in experiment [7]. Moreover, in [6], the NADPH fluorescence slope was -0.000112 (inactive). For the same compound, the outcome in [8] was inactive.
